This is an account of results in ChEMBL document CHEMBL5653631, “A Potent and Selective ULK1 Inhibitor Suppresses Autophagy and Sensitizes Cancer Cells to Nutrient Stress” (iScience, 2018).

The target of test [1] is T1, Mitogen-activated protein kinase 13 (Homo sapiens) (UniProt O15264).
T1 sequence (whole entry): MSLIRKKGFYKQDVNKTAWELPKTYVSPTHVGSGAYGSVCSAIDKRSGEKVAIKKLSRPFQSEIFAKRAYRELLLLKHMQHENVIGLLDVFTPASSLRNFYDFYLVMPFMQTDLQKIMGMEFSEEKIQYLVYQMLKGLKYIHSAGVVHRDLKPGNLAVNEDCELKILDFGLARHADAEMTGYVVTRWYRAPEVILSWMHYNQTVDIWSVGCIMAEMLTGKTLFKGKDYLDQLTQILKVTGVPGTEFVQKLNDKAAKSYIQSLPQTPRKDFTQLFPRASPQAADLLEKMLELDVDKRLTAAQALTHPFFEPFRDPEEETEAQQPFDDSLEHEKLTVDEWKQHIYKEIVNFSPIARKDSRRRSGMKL
Briefly: Inhibition of human recombinant p38delta at 15 nM in presence of ATP by radiometric assay relative to control.

Test [2] concerns the target T2, Serine/threonine-protein kinase ICK (Homo sapiens) (UniProt Q9UPZ9).
T2 sequence (whole entry): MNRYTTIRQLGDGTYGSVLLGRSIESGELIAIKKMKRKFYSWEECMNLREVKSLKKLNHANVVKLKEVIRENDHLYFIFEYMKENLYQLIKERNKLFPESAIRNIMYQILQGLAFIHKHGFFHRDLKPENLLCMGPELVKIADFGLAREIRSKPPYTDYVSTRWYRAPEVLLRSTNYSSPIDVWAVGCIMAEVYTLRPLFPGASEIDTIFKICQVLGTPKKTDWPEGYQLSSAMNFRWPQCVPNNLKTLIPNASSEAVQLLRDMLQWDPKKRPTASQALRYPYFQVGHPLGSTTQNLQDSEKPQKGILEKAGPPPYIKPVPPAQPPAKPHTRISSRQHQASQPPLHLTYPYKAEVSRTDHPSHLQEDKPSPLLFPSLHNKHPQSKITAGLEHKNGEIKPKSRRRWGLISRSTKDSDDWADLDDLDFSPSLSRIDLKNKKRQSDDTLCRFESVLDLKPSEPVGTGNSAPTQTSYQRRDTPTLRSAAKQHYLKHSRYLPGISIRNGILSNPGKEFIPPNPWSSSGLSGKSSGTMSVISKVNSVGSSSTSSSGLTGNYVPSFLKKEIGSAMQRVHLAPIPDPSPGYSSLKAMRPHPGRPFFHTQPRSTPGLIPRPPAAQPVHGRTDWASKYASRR
As to the kind of experiment: Inhibition of human recombinant ICK at 15 nM related to control ULK1.

Test [3] addresses T3, Activin receptor type-1B (Homo sapiens) (UniProt P36896).
T3 sequence (whole entry): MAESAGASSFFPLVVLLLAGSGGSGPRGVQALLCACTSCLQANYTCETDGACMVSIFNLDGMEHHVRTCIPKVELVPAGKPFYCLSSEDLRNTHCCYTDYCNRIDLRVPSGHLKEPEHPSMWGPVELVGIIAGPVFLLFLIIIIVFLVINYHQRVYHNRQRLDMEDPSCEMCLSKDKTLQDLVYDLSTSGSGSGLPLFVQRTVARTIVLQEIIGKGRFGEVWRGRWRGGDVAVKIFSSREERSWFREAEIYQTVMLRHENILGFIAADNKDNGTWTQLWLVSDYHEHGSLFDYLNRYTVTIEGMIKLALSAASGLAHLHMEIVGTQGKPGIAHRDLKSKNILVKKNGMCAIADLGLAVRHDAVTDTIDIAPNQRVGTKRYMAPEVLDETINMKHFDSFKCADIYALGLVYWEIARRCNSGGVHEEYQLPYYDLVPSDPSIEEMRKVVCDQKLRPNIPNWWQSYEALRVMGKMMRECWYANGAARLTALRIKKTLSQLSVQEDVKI
As to the kind of experiment: Inhibition of human recombinant ALK4 at 40 nM related to control ULK1. The essentials: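 Radiometric activity assays in a panel of 327 human recombinant kinases, each run in duplicate at one inhibitor concentration. Activity remaining is expressed as percent of vehicle control, and percent inhibition is calculated as 100% minus percent activity remaining.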

For test [4], the target named is T4, Muscle, skeletal receptor tyrosine-protein kinase (Homo sapiens) (UniProt O15146).
T4 sequence (whole entry): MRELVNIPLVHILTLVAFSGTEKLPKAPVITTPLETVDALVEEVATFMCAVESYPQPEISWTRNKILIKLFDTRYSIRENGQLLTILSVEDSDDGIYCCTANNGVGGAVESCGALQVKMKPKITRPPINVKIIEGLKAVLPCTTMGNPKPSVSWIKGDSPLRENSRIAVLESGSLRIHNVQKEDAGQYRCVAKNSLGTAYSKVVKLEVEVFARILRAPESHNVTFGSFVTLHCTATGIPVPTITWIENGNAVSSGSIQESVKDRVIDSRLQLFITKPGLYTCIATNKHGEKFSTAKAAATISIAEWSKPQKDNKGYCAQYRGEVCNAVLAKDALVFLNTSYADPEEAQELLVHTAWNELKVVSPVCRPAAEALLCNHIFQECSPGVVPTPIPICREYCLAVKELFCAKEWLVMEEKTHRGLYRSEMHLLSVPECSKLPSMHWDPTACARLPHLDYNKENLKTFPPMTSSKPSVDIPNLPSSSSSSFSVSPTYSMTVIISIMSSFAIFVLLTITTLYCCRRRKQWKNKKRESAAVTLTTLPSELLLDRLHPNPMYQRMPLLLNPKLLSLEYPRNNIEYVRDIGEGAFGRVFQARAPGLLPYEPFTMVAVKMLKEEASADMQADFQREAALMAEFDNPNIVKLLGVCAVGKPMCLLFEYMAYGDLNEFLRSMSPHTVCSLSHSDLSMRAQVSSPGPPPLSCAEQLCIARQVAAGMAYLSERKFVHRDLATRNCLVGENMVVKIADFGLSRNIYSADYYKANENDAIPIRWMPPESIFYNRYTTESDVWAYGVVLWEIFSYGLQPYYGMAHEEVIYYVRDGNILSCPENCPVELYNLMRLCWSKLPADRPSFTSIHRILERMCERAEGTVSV
Briefly: Inhibition of human recombinant MUSK at 500 nM related to control ULK1.

In test [5] the target is Cyclin-dependent kinase 5 (Homo sapiens) (UniProt Q00535). As to the kind of experiment: Inhibition of human recombinant CDK5 at 500 nM in presence of ATP by radiometric assay relative to control.
Test [6] deals with SRSF protein kinase 3 (Homo sapiens) (UniProt Q9UPE1). As to the kind of experiment: Inhibition of human recombinant MSSK1 at 500 nM related to control ULK1.
Sequence of SRSF protein kinase 3 (Homo sapiens) (Q9UPE1 whole entry): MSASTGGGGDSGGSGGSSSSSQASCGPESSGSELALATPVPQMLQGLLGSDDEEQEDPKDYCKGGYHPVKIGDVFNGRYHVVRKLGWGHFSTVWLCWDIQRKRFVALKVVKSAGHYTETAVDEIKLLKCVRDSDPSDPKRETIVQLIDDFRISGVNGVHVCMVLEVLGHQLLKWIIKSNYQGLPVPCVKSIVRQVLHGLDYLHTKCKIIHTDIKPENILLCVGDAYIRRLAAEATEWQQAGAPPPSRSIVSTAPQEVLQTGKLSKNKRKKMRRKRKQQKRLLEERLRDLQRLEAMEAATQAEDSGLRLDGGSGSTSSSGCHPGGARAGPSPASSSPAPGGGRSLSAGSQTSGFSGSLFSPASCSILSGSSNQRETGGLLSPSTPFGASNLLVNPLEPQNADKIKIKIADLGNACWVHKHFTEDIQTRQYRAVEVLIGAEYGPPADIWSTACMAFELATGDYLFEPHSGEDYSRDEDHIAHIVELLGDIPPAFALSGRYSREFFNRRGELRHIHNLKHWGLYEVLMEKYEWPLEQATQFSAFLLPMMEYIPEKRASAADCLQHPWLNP

Sequence of Cyclin-dependent kinase 5 (Homo sapiens) (Q00535 whole entry, looked up): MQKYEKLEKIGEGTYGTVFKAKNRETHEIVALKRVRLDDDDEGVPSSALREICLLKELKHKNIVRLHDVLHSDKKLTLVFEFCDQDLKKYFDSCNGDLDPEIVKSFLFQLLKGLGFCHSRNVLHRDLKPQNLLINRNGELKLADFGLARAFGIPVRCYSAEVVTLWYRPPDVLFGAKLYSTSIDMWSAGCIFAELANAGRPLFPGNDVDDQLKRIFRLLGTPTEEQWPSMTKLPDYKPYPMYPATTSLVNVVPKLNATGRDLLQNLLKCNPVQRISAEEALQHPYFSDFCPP

With `CC(C)[C@H](NC(=O)c1cc(-c2cnn3cc(-c4ccc(OCCN5CCCCC5)cc4)cnc23)cs1)C(F)(F)F`, in test [1], the inhibition – broadly, how much of the control response was suppressed – stood at 6%. In addition, the fold change (FC) in test [2] was 0.

For the compound `O=C(N[C@@H](C1CC1)C(F)(F)F)c1cc(-c2cnn3cc(-c4ccc(F)cc4)cnc23)cs1`, the fold change (FC) in test [3] came out at 0.

With `CNC(=O)c1ccccc1Oc1nc(Nc2cc(OC)c(OC)c(OC)c2)ncc1Br`, the results for the fold change (FC) in test [4] and in test [6] were 0.46 and 0.2, respectively. In addition, the inhibition in test [5] was 57%.
